Compounds with a hit are over-represented: about 1.3% of the library has one in this group of screens.
NSD2 inh – NSD2 (human) methyltransferase inhibition | actives 0.54% (n = 310,000) | O96028 | inhibition, % at 12.5 µM | NSD2 peptide methylation, AlphaScreen, 120 min; in the data active means inhibition above about 50%
Target sequence (O96028 whole entry, looked up): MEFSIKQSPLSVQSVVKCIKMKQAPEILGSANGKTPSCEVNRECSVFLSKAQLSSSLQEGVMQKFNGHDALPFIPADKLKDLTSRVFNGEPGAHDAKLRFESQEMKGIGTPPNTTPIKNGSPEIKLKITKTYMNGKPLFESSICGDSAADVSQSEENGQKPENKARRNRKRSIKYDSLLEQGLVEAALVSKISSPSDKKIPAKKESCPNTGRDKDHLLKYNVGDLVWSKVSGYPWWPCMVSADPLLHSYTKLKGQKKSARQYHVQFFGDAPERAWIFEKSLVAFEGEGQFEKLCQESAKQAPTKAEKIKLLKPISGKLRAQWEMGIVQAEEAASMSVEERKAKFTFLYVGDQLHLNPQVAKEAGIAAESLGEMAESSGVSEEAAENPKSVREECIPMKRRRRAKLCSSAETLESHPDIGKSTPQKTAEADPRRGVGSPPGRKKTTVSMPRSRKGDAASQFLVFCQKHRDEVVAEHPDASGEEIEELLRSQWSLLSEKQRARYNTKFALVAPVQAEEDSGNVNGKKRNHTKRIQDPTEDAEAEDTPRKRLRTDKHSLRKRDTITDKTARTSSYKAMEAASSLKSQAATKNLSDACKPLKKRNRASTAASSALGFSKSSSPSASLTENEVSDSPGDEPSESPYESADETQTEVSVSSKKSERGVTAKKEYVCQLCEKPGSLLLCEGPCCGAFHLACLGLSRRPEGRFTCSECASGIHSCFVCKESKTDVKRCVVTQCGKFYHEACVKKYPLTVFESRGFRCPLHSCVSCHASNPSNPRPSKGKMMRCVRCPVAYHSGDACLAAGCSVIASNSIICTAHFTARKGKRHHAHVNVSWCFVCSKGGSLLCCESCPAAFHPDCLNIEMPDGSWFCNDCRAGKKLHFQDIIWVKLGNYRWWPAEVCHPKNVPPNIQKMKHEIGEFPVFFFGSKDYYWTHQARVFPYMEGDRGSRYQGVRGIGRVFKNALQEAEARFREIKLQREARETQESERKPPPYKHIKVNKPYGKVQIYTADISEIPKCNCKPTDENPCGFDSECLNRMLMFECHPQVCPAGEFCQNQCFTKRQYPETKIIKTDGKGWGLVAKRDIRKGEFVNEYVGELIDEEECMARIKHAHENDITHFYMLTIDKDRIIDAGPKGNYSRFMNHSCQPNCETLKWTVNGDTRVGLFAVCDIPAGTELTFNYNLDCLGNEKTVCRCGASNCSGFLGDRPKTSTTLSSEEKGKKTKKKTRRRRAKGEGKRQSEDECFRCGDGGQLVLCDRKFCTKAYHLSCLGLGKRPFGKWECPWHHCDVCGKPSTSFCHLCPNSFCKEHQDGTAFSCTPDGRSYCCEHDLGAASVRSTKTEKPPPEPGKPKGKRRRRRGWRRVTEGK
Casp6 inh – inhibitors of human caspase-6 | actives 0.53% (n = 350,000) | AID 686996 | inhibition, % at 12.5 µM | purified caspase-6, Z-VEID-R110 cleavage fluorescence;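 active means mean inhibition across replicates at least about 35%, with every replicate also reaching that limit, limit read from the data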
UCH37 inh – blocks the human deubiquitinase UCH37; purified proteasome/UCH37, Ub-AMC cleavage fluorescence; inhibition, % (no concentration beside the values); actives 0.33% (n = 330,000); AID 588478;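 active means mean inhibition over replicate wells above about 20%, limit read from the data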
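Test system – human UCH37 enzyme supplied as purified proteasome complex · Incubation – 30 min preincubation with enzyme, 25 min cleavage at room temperature · Detection – AMC fluorescence from Ub-AMC cleavage, excitation 355 nm, emission 460 nm · Benchmarks – no-proteasome wells (full inhibition) and compound-free wells (no inhibition)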
LEDGF integ inh – blocks HIV-1 LEDGF/p75-dependent DNA integration. inhibition, % at 3.7 µM. TR-FRET IN-LEDGF/p75 DNA integration, Eu/Cy5. actives 0.64% (n = 370,000). AID 743269;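 active means inhibition above the screen-wide mean plus 3 SD, cut at about 13% in these data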;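 further: signal is the Cy5 over europium emission ratio at 671 and 618 nm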
TDP2 inh – TDP2 (human) inhibition, absorbance primary screen; O95551; recombinant TDP2, T5PNP hydrolysis, p-nitrophenol absorbance 415 nm; inhibition, % at 12.8 µM; actives 0.34% (n = 370,000); AID 720702;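 active means inhibition above the mean of all tested compounds plus 3 SD, set per campaign, cut at about 25% in these data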
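Test system: human TDP2 enzyme; Input: 120 nM TDP2 per well; Buffer or medium: Mg2+-containing Tris-HCl buffer, pH 7.5; Reagent: 5 mM T5PNP; Dosing: 12.8 µM single point, 1% DMSO; Incubation: reaction 2 h, 37 °C; Detection: p-Nitrophenol epi absorbance; Read-out: % inhibition relative to enzyme-containing and enzyme-free wells; Replicates: single well per compound.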
A number is an active result; n = inactive; x = no result given.

SMILES | NSD2 inh | Casp6 inh | UCH37 inh | LEDGF integ inh | TDP2 inh
CC(=NNC(=O)c1ccccc1[N+](=O)[O-])c1ccc(Br)s1 | x | x | n | x | x
O=C(COc1ccccc1)NNc1c2ccccc2nc2ccccc12 | n | x | n | n | n
COc1cccc(C=NNc2nc(C)cc(=O)[nH]2)c1OC | x | x | n | x | x
Cc1cc([N+](=O)[O-])nn1CC(=O)NN=Cc1ccccc1F | x | x | n | x | x
COCCN(C(=O)CNC(=O)c1ccco1)C(C(=O)NC1CCCC1)c1ccccc1 (configuration not stated) | n | n | n | n | n
O=C(O)CN1C(=O)/C(=C\c2ccc(OC(=O)c3ccco3)cc2)SC1=S | n | n | n | n | n
CC(=O)NC(c1cccs1)c1cc([N+](=O)[O-])c2cccnc2c1O (configuration not stated) | n | n | 20.4 | n | n
Cc1nc(SCc2ccc(O)c([N+](=O)[O-])c2)c([N+](=O)[O-])[nH]1 | n | n | 20 | n | n
CC(C)NC(=O)Nc1ccc2c(c1)C(=O)N([C@@H](C)CO)C[C@@H](C)[C@@H](CN(C)C(=O)Nc1cccc3ccccc13)O2 | x | 46 | x | x | x
COC1=CC2(O)CCCC2=CC1=O (configuration not stated) | x | x | 30 | n | n
Cc1ccc(Sc2ncccc2C(=O)NC2CCCCCC2)cc1C | n | x | n | n | n
O=C(CCS(=O)(=O)c1ccc(Br)cc1)NCc1ccc(F)cc1 | n | 70 | n | n | n
O=C(NCCc1ccccc1)C(=NO)c1ccccc1 | x | x | n | x | x
CCOC(=O)/C(C#N)=C1/C=CN(c2ccccc2)C=N1 | x | x | 21 | n | n
Cc1ccc(NC(=O)N/C=C/c2ccco2)cc1 | n | x | n | 14 | n
COc1cccc(C(=O)OCC(=O)Nc2sc3c(c2C(N)=O)CCC3)c1O | n | 41 | n | n | n
Cn1c(SCCOc2ccccc2Cl)nnc1-c1ccncc1 | n | 35 | n | n | n
C=CCNc1nc(Nc2cc(Cl)ccc2OC)nc(OC)n1 | n | 39 | n | n | n
C[C@@H]1CN([C@@H](C)CO)C(=O)c2cccc(NS(=O)(=O)c3cccs3)c2O[C@@H]1CN(C)S(=O)(=O)c1ccccc1 | x | 37 | x | x | x
Cc1ccc2c(c1)c1c(n2CC(O)CNC(C)(C)C)CCCC1 (configuration not stated) | x | 65 | n | n | n
COc1ccc(N=C2S/C(=C\c3ccc(OCC(=O)O)cc3)C(=O)N2CCc2c[nH]c3ccccc23)cc1 | x | 83 | n | n | n
O=c1/c(=C/c2ccco2)sc2n1CN(c1cccc(Br)c1)CN=2 | n | x | x | n | n
O=C1CC(N2CCSCC2)C(=O)N1c1cccc(Cl)c1 (configuration not stated) | n | 44 | n | n | n
CCN(CC)CCCOc1nc(C)nc2c1oc1ccccc12 | 65 | x | x | n | n
CC1=CCC(C(=O)O)C(C(=O)NC2CCCCC2)C1 (configuration not stated) | n | 41 | n | n | n
SMILES | NSD2 inh | Casp6 inh | UCH37 inh | LEDGF integ inh | TDP2 inh
COc1cc([N+](=O)[O-])cc(/C=N/NC(=O)C(C)Nc2cccc3ccccc23)c1O (configuration not stated) | n | n | x | n | n
COc1cc(/C=C(\C(=O)O)c2ccc(S(=O)(=O)N3CCCC3)s2)cc(OC)c1 | n | 41.2 | n | n | n
NC(=O)c1ccccc1N | x | n | n | n | n
COc1ccc(Cn2c(SCC(=O)NCc3ccco3)nc3ccsc3c2=O)cc1 | n | x | n | 21 | n
O=c1c2ccccc2[nH]c2ccc(O)cc12 | n | 38 | n | n | n
O=C(CCS(=O)(=O)c1ccc(Br)cc1)NCCC1=CCCCC1 | n | 66 | n | n | n
N#CC(c1ccccc1)N(CCCCl)C(=O)c1ccccc1 (configuration not stated) | n | n | 20.8 | n | n
Cc1cccc(N2CCN(C(=O)CCS(=O)(=O)c3ccc(Br)cc3)CC2C)c1 (configuration not stated) | n | 67 | n | n | n
Cc1ccc2occ(C=NNC(=O)c3ccccc3C)c(=O)c2c1 | x | x | n | x | x
Cc1nnc(SCC(=O)NC2CCCCCC2)n1C(C)C | x | 44 | n | n | n
CCOc1ccccc1C=NNC(=O)c1nnn(-c2nonc2N)c1CN1CCC(C)CC1 | x | x | n | x | x
Cc1cc(-c2csc(NCc3ccccc3)n2)c(C)n1C | x | x | n | x | x
CCOc1ccccc1N(CC(=O)Nc1ccc(OC)c(OC)c1)S(=O)(=O)c1ccccc1 | n | n | n | n | n
Oc1ccc(/C=C/c2cc(O)cc(O)c2)cc1 | x | n | n | n | n
CC(=NNc1ccc(F)cc1)c1ccc(N2CCOCC2)c(F)c1 | x | x | n | x | x
CCCCN(CCCC)c1ccc(C(=O)c2ccccc2C(=O)O)c(O)c1 | n | n | n | n | n
Cc1sc2ncnc(SCC(=O)Nc3ncccc3O)c2c1C | n | 43 | n | n | n
N#CC(C(N)=O)=c1ccc2c(c1)N1C3=C(CCCC3)CC3CCCCC31N=2 (configuration not stated) | x | x | n | x | x
N=c1c(C(=O)NC2CCCCC2)cc2c(=O)n3ccccc3nc2n1Cc1ccco1 | n | n | n | n | n
O=C(N/N=C/C=C\c1ccco1)c1ccccn1 | n | 37 | x | n | n
O=C(NN=Cc1cc(O)ccc1[N+](=O)[O-])c1ccc2c(c1)OCCO2 | x | x | n | x | x
Cc1ccc(/C=C2\SC(=S)N(C3CCS(=O)(=O)C3)C2=O)cc1 (configuration not stated) | n | n | n | n | n
CC1(C)CC[C@]2(C(=O)O[C@@H]3OC(CO)[C@@H](O)[C@H](O)[C@H]3O)CC[C@]3(C)C(=CCC4[C@@]5(C)CC[C@H](O[C@@H]6OC(C(=O)O)[C@@H](O)[C@H](O)[C@H]6O)C(C)(C)C5CC[C@]43C)[C@@H]2C1 (some centres not stated) | x | n | n | 16 | n
O=C1CC(N2CCN(c3ccccc3)CC2)C(=O)N1c1cccc(Cl)c1 (configuration not stated) | n | n | n | n | n
CC(=O)NN1C(=O)/C(=C\c2ccc(Br)o2)SC1=S | n | 50.5 | n | n | n
SMILES | NSD2 inh | Casp6 inh | UCH37 inh | LEDGF integ inh | TDP2 inh
N#C/C(=C(/O)CSc1ccccc1C(=O)O)c1nc2ccccc2s1 | n | x | 20.6 | n | n
Cc1cccc(NS(=O)(=O)c2cc(C(=O)NCCC3=CCCCC3)ccc2Cl)c1 | n | x | 21 | n | n
O=C(Cc1ccccc1)NN1C(=O)/C(=C/c2ccccc2C(=O)O)SC1=S | n | 62 | n | n | n
CC(=N/N=C1/NC(=O)C(CC(=O)O)S1)c1ccccn1 (configuration not stated) | x | x | n | x | x
Cc1ccc(CSCC(=O)NN=Cc2ccc(OCC(=O)Nc3ccc(C)cc3)cc2)cc1 | x | x | n | x | x
O=[N+]([O-])c1cc(C=NO)ccc1Oc1cccc(Cl)c1 | x | x | n | x | x
COc1ccc2cc(C(=O)NCc3ccco3)c(=O)oc2c1 | n | x | n | n | n
COc1cc(-n2nc(C)c3c2OC(N)=C(C#N)C3c2ccccc2)c(Cl)c(Br)c1O (configuration not stated) | n | x | x | n | 48
C=CCNC(=S)NN=Cc1ccccc1OCCOc1ccccc1 | x | x | n | x | x
CCOc1cc(C=NNc2nc3ccccc3[nH]2)cc(Br)c1OCC(=O)N(C)C | x | x | n | x | x
Cc1ccc(/C=C/C(=O)c2ccccc(=O)c2O)c(C)c1 | n | 39 | n | n | n
COc1ccc(C=NNS(=O)(=O)c2ccccc2)cc1OS(=O)(=O)c1ccc(C)cc1 | x | x | n | x | x
COC(=O)Cc1c(C)nc2nc(-c3ccccc3)[nH]n2c1=O | n | x | n | n | n

Bioassay records (PubChem)
